Screening results as filed in PubChem.
This is a sample that favours compounds with a hit; in the whole collection about 1.8% have one here.
ATG4B inh – ATG4B (human) cysteine protease inhibition. ATG4B cleavage of LC3-PLA2, NBD-HPC fluorescence, 1 h. AID 504462. Q9Y4P1. inhibition, % at 8.33 µM. actives 0.51% (n = 340,000); in the data active = inhibition above about 40%
LANA-H2A inh – blocks KSHV LANA binding to histone H2A/H2B. Q9QR71. cell-free LANA-H2A/H2B peptide, fluorescence polarization. inhibition, % (no concentration beside the values). actives 0.6% (n = 320,000); in the data active = inhibition mostly above about 10%, no sharp cut-off; inactive = mostly below about 6.7%
HDAC3 inh – inhibitors of human histone deacetylase 3. O15379. recombinant HDAC3, fluorogenic peptide/trypsin coupled, fluorescence. inhibition, % at 8.3 µM. actives 0.15% (n = 320,000). AID 2718; in the data active = inhibition above about 26%, passing the limit was not always enough; inconclusive = no clear call, values can overlap the other calls
AI-2 QS mod – Vibrio harveyi AI-2 quorum sensing modulation; Vibrio harveyi JMH597 AI-2 luminescence/OD600 ratio, 9 h; hits give low values; strain lacks LuxN and CqsS sensors; 0 = neutral-control median; actives 0.4% (n = 300,000); activity change, % at 7.5 µM; AID 2094; in the data active = activity change below about -75%, passing the limit was not always enough; inconclusive = no clear call, values can overlap the other calls;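 note: luminescence divided by OD600 gain over 9 h not by final OD600 alone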
HKDC1 inhibitor – blocks human hexokinase HKDC1 activity; Q2TB90; actives 0.16% (n = 340,000); recombinant HKDC1, G6PDH/diaphorase resazurin coupled fluorescence; AID 493160; inhibition, % at 20 µM;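 active = inhibition above about 35% when tested at 20 µM, limit read from the data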;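 note: plate controls were DMSO wells with enzyme for no effect and DMSO wells lacking enzyme for full effect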
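Test system: recombinant HKDC1 (HK5) hexokinase enzyme, produced in-house / Doses: 20 µM test compound, 1% DMSO / Timing: 90 min, room temperature / Detection: G6PDH/diaphorase-coupled fluorescence, 1 mM NADP, 100 µM resazurin, 525/613 nm / Control set: DMSO wells with and without enzyme mix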
Bfl-1 A1 inh – inhibitors of the anti-apoptotic protein A1, read as caspase activation; MEF A1-2A-BIM cells, Caspase-Glo 3/7 luminescence, 3 h; percent of clofoctol response, vehicle zero; caspase activation, % (no concentration beside the values); actives 0.066% (n = 330,000);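 active = over half of replicate activation scores above 10%, or exactly half above 10 with the replicate mean above 10; inconclusive = replicate mean below 10 yet half the replicates above 10; inactive = over half of replicates below 10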
JMH597 growth rt – retest: inhibitors of Vibrio harveyi JMH597 growth. OD600 absorbance, 9 h; lacks LuxN and CqsS sensors. shares compounds with AI-2 QS mod. actives 1% (n = 750). growth inhibition, % at 7.5 µM;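 active = every replicate shows growth inhibition above 50%; inconclusive = at least half, but not all, replicates pass that cutoff; inactive = fewer than half of replicates pass it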
BB721 const-QS lum – retest counter-screen: lowers luminescence of constitutive-QS Vibrio harveyi BB721 | shares compounds with AI-2 QS mod | 9 h | inhibition, % at 7.5 µM | actives 95% (n = 750) | AID 2727;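 active = inhibition above about 80% in every replicate, not just on average, limit read from the data; inconclusive = at least half of replicates past the limit, but not all; inactive = fewer than half of replicates past the limit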
BB721 growth – retest: inhibitors of Vibrio harveyi BB721 growth. growth inhibition, % at 7.5 µM. shares compounds with AI-2 QS mod. OD600 absorbance, 9 h. actives 3% (n = 750);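 active = every replicate shows growth inhibition above 50%; inconclusive = at least half but not all replicates above 50% inhibition; inactive = under half of replicates above 50% inhibition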
AI-2 QS JMH597 – Vibrio harveyi AI-2 signaling luminescence modulation – JMH597 strain, confirmation; AID 2736; shares compounds with AI-2 QS mod; Vibrio harveyi JMH597 AI-2 quorum sensing luminescence, 9 h; luxN and CqsS knockout, AI-2 only; inhibition, % at 7.5 µM; actives 97% (n = 750);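 active = every replicate shows more than 75% inhibition of signal versus neutral control wells; inconclusive = half to three quarters of replicates exceed 75% inhibition; inactive = fewer than half of replicates exceed 75% inhibition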
An asterisk follows results filed as active; ? = inconclusive; · = no result shown.

SMILES	ATG4B inh	LANA-H2A inh	HDAC3 inh	AI-2 QS mod	HKDC1 inhibitor	Bfl-1 A1 inh	JMH597 growth rt	BB721 const-QS lum	BB721 growth	AI-2 QS JMH597
COc1ccc(CNC(=S)Nc2cccc(Cl)c2)cc1	5	7	1	-84*	-3	0	0	95*	7	95*
CCC(Sc1nc2cc(OC)c(OC)cc2c(=O)n1CCc1ccc(S(N)(=O)=O)cc1)C(=O)NCCOC (stereo not given)	-9	-5	-2	18	18	0	·	·	·	·
Cc1ccccc1NC(=O)c1c([N+](=O)[O-])cnn1C	-2	5	2	11	-9	1	·	·	·	·
Fc1ccc(-c2nnn(Cc3nc4ccccc4s3)n2)cc1	4	-10	-10	-90*	3	0	22	98*	25	98*
O=C(c1cc2cc(Cl)ccc2[nH]1)N1CCN(c2ccccc2F)CC1	0	0	0	15	3	0	·	·	·	·
CC(C)=CC(=O)Nc1ccc(OCc2ccccc2)cc1	-2	1	6	-83*	6	-3	-16	94*	-5	96*
CCOC(=O)C1(Cc2ccccc2)CCN(Cc2cnc(N3CCOCC3)s2)CC1	-5	53*	1	15	-5	0	·	·	·	·
COc1ccc(Cl)cc1C(=O)OCC(=O)NC(=O)c1cccn1C	-1	0	-4	21	-4	-8	·	·	·	·
CCN(CC)C(=O)c1cccc(NC(=O)C2=COCCO2)c1	-3	18*	4	·	-2	0	·	·	·	·
N#CCC(=O)Nc1ccc(C(=O)OCC(=O)NNC(=O)c2cccs2)cc1	-4	-4	-4	-3	-1	0	·	·	·	·
Cc1cc(NC(=O)c2cc(-c3ccncc3)nc3ccccc23)ccc1Br	2	0	-8	·	1	0	·	·	·	·
COC(=O)c1cccc(NC(=S)NCc2ccc(Cl)cc2)c1	1	2	3	-83*	-6	0	-24	90*	3	92*
CN1CC(=O)N(CC(=O)Nc2cc(Cl)cc(Cl)c2)C1=O	-1	-3	-4	-94*	-6	1	-10	98*	17	99*
COc1cccc(CC(=O)NC2CCSc3ccccc32)c1 (stereo not given)	4	-1	0	·	-3	0	·	·	·	·
Cc1cc(C)cc(NC(=O)C(=S)NCc2ccccc2)c1	12	43*	3	12	0	0	·	·	·	·
CC(=O)c1ccc(S(=O)(=O)N2CCC(C(=O)Nc3ncc(C)s3)CC2)cc1	0	4	2	·	-7	2	·	·	·	·
Cc1ccc(CNC(=O)Nc2ccc(Cl)cc2)cc1	-2	-1	·	-83*	1	1	-22	86*	-21	90*
Cc1cccc(NC(=O)Cn2c(=O)n(CCC(=O)NC3CCCC3)c(=O)c3ccccc32)c1	4	0	1	21	-6	0	·	·	·	·
O=C(CN1C(=O)NC2(CCc3ccccc32)C1=O)Nc1ccc(N2CCOCC2)cc1 (stereo not given)	3	-1	4	-89*	-4	0	7	88*	9	93*
COc1ccc(CN2CC(=O)N(c3ccccc3OC)C2=S)cc1OC	-3	3	3	4	-7	0	·	·	·	·
COc1ccc(CNC(=O)COC(=O)CC(NC(N)=O)c2ccc(Cl)cc2)cc1OC (stereo not given)	-16	·	·	·	0	·	·	·	·	·
